From ChEMBL document CHEMBL3045950, “Design, synthesis, and analysis of the quantitative structure-activity relationships of 4-phenyl-acyl-substituted 3-(2,5-dimethylphenyl)-4-hydroxy-1-azaspiro[4.5]dec-3-ene-2,8-dione derivatives” (2012) come the findings set out here.

Holding throughout (type): functional
The test system of assay [1] is Aphis fabae. The experiment in a line: Insecticidal activity against Aphis fabae (black bean aphid) apterous third-instar nymphae in tender soybean shoots assessed as inhibition activity at 100 mg/L after 72 hr. An outline of the steps: (§1)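 Test solutions were made in N,N-dimethylformamide and diluted to working concentration with distilled water containing TW-80 (0.1 mL L⁻¹). Aphids were dipped following a slightly modified FAO dip test. Assessment was made 72 h after treatment. Each treatment was run three times, and control groups were given water only. Deviation of values was 5%.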

Assay [2] deals with Aphis fabae. The experiment in a line: Insecticidal activity against Aphis fabae (black bean aphid) apterous third-instar nymphae in tender soybean shoots assessed as inhibition activity at 10 mg/L after 72 hr. An outline of the steps: as §1
In assay [3] the test system is Tetranychus cinnabarinus. The experiment in a line: Larvicidal activity against Tetranychus cinnabarinus (carmine spider mite) fifty third-instar mite larvae assessed as inhibition activity at 100 mg/L after 72 hr. In outline: (§2)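 Test solutions were made in N,N-dimethylformamide and diluted with distilled water containing TW-80 (0.1 mL L⁻¹). Fifty third-instar larvae were dipped in the dilution for 5 s, and excess liquid was removed. Larvae were then held in an air-conditioned room, and mortality was scored at 72 h. Tests were run in triplicate, and controls were treated with water only.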

In assay [4] the test system is Tetranychus cinnabarinus. The experiment in a line: Larvicidal activity against Tetranychus cinnabarinus ( carmine spider mite ) fifty third-instar mite larvae assessed as inhibition activity at 10 mg/L after 72 hr. In outline:
as §2

As for `Cc1ccc(C)c(C2=C(OC(=O)c3ccc(Cl)cc3)C3(CCC(=O)CC3)NC2=O)c1`, the inhibition at 100 µg/mL in the assay with Aphis fabae [1] is 68.2%; with Tetranychus cinnabarinus [3] it was 42.9%. The inhibition at 10 µg/mL is 10.8% in the assay on Aphis fabae [2] and 9.23% in the assay on Tetranychus cinnabarinus [4].
In the case of `Cc1ccc(C)c(CC(=O)OC2=C(c3cc(C)ccc3C)C(=O)NC23CCC(=O)CC3)c1`, the inhibition at 100 µg/mL turned out to be 76.2% in the assay with Aphis fabae [1] and 61.6% in the assay on Tetranychus cinnabarinus [3]. Also, the inhibition at 10 µg/mL is 37.3% with Aphis fabae [2] and 24.6% in the assay on Tetranychus cinnabarinus [4].
For `Cc1cc(C)c(CC(=O)OC2=C(c3cc(C)ccc3C)C(=O)NC23CCC(=O)CC3)c(C)c1` the same measures were 69.2%, 39.4%, 25.2% and 12.1%.
In the case of `COc1ccc(CC(=O)OC2=C(c3cc(C)ccc3C)C(=O)NC23CCC(=O)CC3)cc1`, the inhibition at 100 µg/mL in the assay with Aphis fabae [1] is 92.1%; with Tetranychus cinnabarinus [3], 80.5%. The inhibition at 10 µg/mL turned out to be 87.3% in the assay with Aphis fabae [2] and 24.4% with Tetranychus cinnabarinus [4].
Take `Cc1ccc(C)c(C2=C(OC(=O)Cc3ccc(F)cc3)C3(CCC(=O)CC3)NC2=O)c1`: the inhibition at 100 µg/mL in the assay on Aphis fabae [1] came out at 93.7%; in the assay on Tetranychus cinnabarinus [3], 49%. The inhibition at 10 µg/mL in the assay with Aphis fabae [2] was 69.3%; with Tetranychus cinnabarinus [4], 29.9%.
For `Cc1ccc(C)c(C2=C(OC(=O)Cc3ccccc3Cl)C3(CCC(=O)CC3)NC2=O)c1`, the inhibition at 100 µg/mL with Aphis fabae [1] was found to be 96.5%; in the assay on Tetranychus cinnabarinus [3], 53.5%. Besides, the figures for the inhibition at 10 µg/mL with Aphis fabae [2] and with Tetranychus cinnabarinus [4] were 59.2% and 28.3%, respectively.
Take `Cc1ccc(C)c(C2=C(OC(=O)Cc3cccc(Cl)c3)C3(CCC(=O)CC3)NC2=O)c1`: the inhibition at 100 µg/mL stood at 44.6% in the assay with Aphis fabae [1] and 24.7% in the assay with Tetranychus cinnabarinus [3]. Further, the inhibition at 10 µg/mL stood at 13.6% in the assay with Aphis fabae [2] and 3.23% with Tetranychus cinnabarinus [4].
The corresponding values for `Cc1ccc(C)c(C2=C(OC(=O)Cc3ccc(Cl)cc3)C3(CCC(=O)CC3)NC2=O)c1` are 89.8%, 58%, 47.3% and 17.8%.
For `Cc1ccc(C)c(C2=C(OC(=O)Cc3ccc(Cl)cc3Cl)C3(CCC(=O)CC3)NC2=O)c1` the same measures were 85.6%, 75.9%, 26.9% and 31.2%.
The corresponding values for `Cc1ccc(C)c(C2=C(OC(=O)Cc3ccc(Cl)c(Cl)c3)C3(CCC(=O)CC3)NC2=O)c1` are 97.3%, 71.7%, 49.3% and 28.9%.
Turning to `Cc1ccc(C)c(C2=C(OC(=O)Cc3ccc(Br)cc3)C3(CCC(=O)CC3)NC2=O)c1`, the inhibition at 100 µg/mL came out at 47.8% in the assay on Aphis fabae [1] and 32.5% with Tetranychus cinnabarinus [3]. The inhibition at 10 µg/mL in the assay on Aphis fabae [2] came to 9.78%; with Tetranychus cinnabarinus [4] it was 5.25%.
With `Cc1ccc(C)c(C2=C(OC(=O)Cc3ccc(C(F)(F)F)cc3)C3(CCC(=O)CC3)NC2=O)c1`, the inhibition at 100 µg/mL in the assay with Aphis fabae [1] was found to be 98.6%; with Tetranychus cinnabarinus [3] it was 85.3%. The inhibition at 10 µg/mL was found to be 60% in the assay on Aphis fabae [2] and 49% in the assay with Tetranychus cinnabarinus [4].
Consider `Cc1ccc(C)c(C2=C(OC(=O)Cc3ccc([N+](=O)[O-])cc3)C3(CCC(=O)CC3)NC2=O)c1`, for which the inhibition at 100 µg/mL in the assay with Aphis fabae [1] was found to be 92.2%; in the assay with Tetranychus cinnabarinus [3] it was 73.8%. Besides, the inhibition at 10 µg/mL in the assay on Aphis fabae [2] was found to be 32.3%; with Tetranychus cinnabarinus [4], 16.3%.
For `CCOC(=O)OC1=C(c2cc(C)ccc2C)C(=O)NC12CCC(=O)CC2` the same measures were 93.5%, 62.3%, 45.9% and 30.4%.
As to `CCCC(=O)OC1=C(c2cc(C)ccc2C)C(=O)NC12CCC(=O)CC2`, the inhibition at 100 µg/mL with Aphis fabae [1] turned out to be 98.7%; in the assay on Tetranychus cinnabarinus [3], 54.7%. The results for the inhibition at 10 µg/mL with Aphis fabae [2] and in the assay with Tetranychus cinnabarinus [4] were 37.3% and 19.7%, respectively.
For the compound `Cc1ccc(C)c(C2=C(OC(=O)CC(C)(C)C)C3(CCC(=O)CC3)NC2=O)c1`, the inhibition at 100 µg/mL with Aphis fabae [1] amounted to 62.1%; in the assay on Tetranychus cinnabarinus [3] it was 26.1%. Also, the inhibition at 10 µg/mL in the assay with Aphis fabae [2] was found to be 21.6%; in the assay on Tetranychus cinnabarinus [4], 8.76%.
For `C/C=C/C(=O)OC1=C(c2cc(C)ccc2C)C(=O)NC12CCC(=O)CC2` the same measures were 85.6%, 58.2%, 34.9% and 23.4%.
`Cc1ccc(C)c(C2=C(OC(=O)c3ccccc3)C3(CCC(=O)CC3)NC2=O)c1`: the figures for the inhibition at 100 µg/mL in the assay on Aphis fabae [1] and in the assay on Tetranychus cinnabarinus [3] were 91.8% and 49.8%, respectively. Moreover, the inhibition at 10 µg/mL in the assay on Aphis fabae [2] was determined as 29.3%; in the assay on Tetranychus cinnabarinus [4], 18.2%.
Take `Cc1ccc(C)c(C2=C(OC(=O)c3ccccc3C)C3(CCC(=O)CC3)NC2=O)c1`: the values for the inhibition at 100 µg/mL with Aphis fabae [1] and with Tetranychus cinnabarinus [3] were 25.5% and 59.4%, respectively. The inhibition at 10 µg/mL is 6.27% in the assay with Aphis fabae [2] and 17.3% with Tetranychus cinnabarinus [4].
For `Cc1ccc(C)c(C2=C(OC(=O)Cc3ccccc3)C3(CCC(=O)CC3)NC2=O)c1` the same measures were 95.6%, 66.8%, 62.8% and 38.9%.
The corresponding values for `Cc1ccc(CC(=O)OC2=C(c3cc(C)ccc3C)C(=O)NC23CCC(=O)CC3)cc1` are 73.5%, 70.8%, 48.4% and 21.8%.
The corresponding values for `CCC(C)(C)C(=O)OC1=C(c2ccc(Cl)cc2Cl)C(=O)OC12CCCCC2` [SPIRODICLOFEN] are 60.3%, 70.6%, 19.4% and 36.7%.
Take `Cc1cc(C)c(C2=C(OC(=O)CC(C)(C)C)C3(CCCC3)OC2=O)c(C)c1` [SPIROMESIFEN]: the inhibition at 100 µg/mL in the assay with Aphis fabae [1] came out at 62.5%; with Tetranychus cinnabarinus [3] it was 80.2%. Besides, the inhibition at 10 µg/mL was 14.3% in the assay with Aphis fabae [2] and 42.1% with Tetranychus cinnabarinus [4].
The corresponding values for `CCOC(=O)OC1=C(c2cc(C)ccc2C)C(=O)N[C@]12CC[C@@H](OC)CC2` [SPIROTETRAMAT] are 100%, 75%, 96.8% and 26.3%.

One may read the inhibition as the share of the control response that was lost under treatment.
